In the library only some 2% were active in any assay of this set; here they are far more common.
UHRF1 MBD2 ctr: UHRF1 methylated DNA binding inhibitors, primary screen, counter-screen for MBD2 inhibitor project, biochemical, TR-FRET, human UHRF1, single concentration | UHRF1 binding to methylated oligo | 0.75% of 370,000 active | inhibition, % at 4.4 µM | AID 687016, 2013 | E3 ubiquitin-protein ligase UHRF1 (Homo sapiens), Q96T88; in the data active = inhibition above about 21%;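 also: UHRF1 SRA domain binding a hemimethylated CpG hairpin DNA probe; 0% = median of test compound wells and 100% = reference inhibitor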
TDP2 inh: human TDP2 enzyme inhibitors, primary screen, biochemical, epi absorbance, recombinant enzyme; AID 720702, 2013; 0.34% of 370,000 active; inhibition, % at 12.8 µM; T5PNP hydrolysis, p-nitrophenol absorbance 415 nm;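 active = inhibition above the mean of all tested compounds plus 3 SD, set per campaign, cut at about 25% in these data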;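 also: 0% = DMSO with enzyme and 100% = buffer with substrate but no TDP2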
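Evaluation: % inhibition relative to enzyme-containing and enzyme-free wells. Material: recombinant human TDP2. Benchmarks: enzyme-free and DMSO wells. Timing: enzyme reaction with compound for 2 h at 37 °C. Compound dosing: 12.8 µM only. Measured by: p-Nitrophenol epi absorbance. Reagent: T5PNP substrate at 5 mM, a TopII-DNA adduct mimic. Replication: single well per compound.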
ARFGAP1 inhibitor: inhibitors of rat ARFGAP1 GAP activity, primary screen, biochemical, fluorescence polarization, GDP tracer. inhibition, % at 16.5 µM. Arfgap1-stimulated ARF1 GTP hydrolysis, GDP FP detection. 0.26% of 360,000 active. ADP-ribosylation factor GTPase-activating protein 1 (Rattus norvegicus), Q62848;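 active = inhibition above a per-plate limit, mean inhibition of low control wells plus 3 SD, cut at about 25% in these data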;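 also: 0% = DMSO wells with enzyme and 100% = wells lacking Arfgap1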
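Assay system: Rat Arfgap1 GAP domain (His6, aa 1-136), purified enzyme | Buffer or medium: HEPES 25 mM pH 7.5, NaCl 150 mM, MgCl2, DTT | Schedule: GTP hydrolysis reaction 2 h at 25 °C | Signal: FP of antibody-bound GDP Alexa 633 tracer, ex 620/em 688 nm | Measure: Percent inhibition of Arfgap1-stimulated GTP hydrolysis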
ASAP1 GAP inh: inhibitors of human ASAP1 ArfGAP activity, primary screen, biochemical, fluorescence polarization; ASAP1-stimulated ARF1 GTP hydrolysis, GDP FP detection; 0.19% of 360,000 active; AID 624377, 2012; inhibition, % at 16.5 µM; in the data active = inhibition above about 25%;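 also: 0% = vehicle with enzyme and substrate and 100% = no enzyme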
LEDGF integ inh: blockers of LEDGF/p75-dependent integrase strand transfer – biochemical, TR-FRET, high throughput, primary screen; HIV-1 integrase (with human LEDGF/p75); TR-FRET IN-LEDGF/p75 DNA integration, Eu/Cy5; inhibition, % at 3.7 µM; 0.64% of 370,000 active; AID 743269, 2014;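 active = inhibition above the screen-wide mean plus 3 SD, cut at about 13% in these data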;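 also: signal is the Cy5 over europium emission ratio at 671 and 618 nm; 0% = plate median of compound wells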
MBD2 DNA inh: inhibitors of MBD2 binding to methylated DNA, primary screen, biochemical, TR-FRET, DNA-binding domain, human; Methyl-CpG-binding domain protein 2 (Homo sapiens), Q9UBB5; MBD2 binding to methylated oligonucleotide; inhibition, % at 4.4 µM; 0.31% of 370,000 active; in the data active = inhibition above about 13%
Active calls of the source: *; nt = no result given.

SMILES | UHRF1 MBD2 ctr | TDP2 inh | ARFGAP1 inhibitor | ASAP1 GAP inh | LEDGF integ inh | MBD2 DNA inh
Cc1ccc(S(=O)(=O)/C(C#N)=C/c2c(N3CCC(C(N)=O)CC3)nc3c(C)cccn3c2=O)cc1 | 22* | 8 | -4 | -5 | -3 | 9
O=C(Nc1cccc(O)c1)C(=O)Nc1ccccn1 | 68* | -1 | -2 | 12 | 0 | 0
CC(C)CNC(=O)OCc1cn(Cc2cccc(C(F)(F)F)c2)nn1 | 1 | 0 | nt | nt | 0 | -1
CCc1cc(C(=O)Cc2cnn(-c3ccccc3)c2)c(O)cc1O | 1 | 1 | 13 | 3 | 5 | -7
COc1cccc2c(=O)n(CC(=O)N3CCC(C)CC3)ccc12 | 93* | 4 | 7 | -1 | 6 | -8
Cc1c(C(=O)N2CCCCC2)c(S(=O)(=O)N2c3ccccc3CC2C)c(C)n1C (centres undefined) | 23* | -7 | 9 | 8 | 3 | 2
COc1ccc(Cc2nnc(NC(=O)C(C)C)s2)cc1 | 30* | 13 | 9 | 4 | 1 | 12
COc1ccc(CN2C(=O)CN(S(C)(=O)=O)CC2(C)c2nnnn2C2CCCCC2)cc1 (centres undefined) | 2 | -9 | nt | nt | 3 | -5
COc1ccc(S(N)(=O)=O)cc1C(=O)N1CCCC1 | -4 | 5 | 1 | -8 | 6 | 3
CCOC(=O)[C@]12CCCCC/C=C\1N(Cc1ccc(OC)cc1)C(=O)[C@H]2CC(=O)NCc1ccccc1 | 1 | 1 | nt | nt | 0 | -3
CC(=O)OCCCN1C(=O)CCC12CCC(C)CC2 (centres undefined) | 4 | 4 | nt | nt | 0 | 4
COc1cc(-c2nccc3cc4c(cc23)OCO4)cc(OC)c1OC | 1 | -3 | -2 | 2 | 4 | -5
COc1ccc(N2CCN(C(=O)CCNC(=O)c3ccc(C(C)(C)C)cc3)CC2)cc1 | -1 | 4 | 4 | 6 | 0 | -2
O=C(NC1CCCC1)c1n[nH]c2ccccc12 | 45* | 8 | -3 | 10 | -2 | -5
O=C(OCC#CCSc1nnc(-c2cccc3ccccc23)o1)c1cccc(C(F)(F)F)c1 | 4 | -1 | nt | nt | 4 | 1
CCOc1ccc(-n2cc(-c3ccccc3)c3c(SC(C)C(=O)OC)ncnc32)cc1 (centres undefined) | 22* | 4 | 3 | 1 | 6 | 5
CCCC1CCC2(CC1)CCC2OC(=O)Nc1ccccc1C (centres undefined) | 8 | -2 | nt | nt | -2 | 7
CC1OC(CC(=O)O)CC2=C1C(=O)c1c(O)cccc1C2=O (centres undefined) | 18 | 34* | -18 | 47* | 40* | -8
CC(=O)CC[C@@H]1CC[C@]2(CCCN(C(=O)c3ccco3)C2)O1 | 3 | 5 | nt | nt | -2 | 0
CCN(CC)CCCNC(=O)C1(N[C@@H](Cc2c[nH]c3ccccc23)C(=O)NCC(OC)OC)CCCCC1 | 0 | 1 | nt | nt | 0 | -4
CCCN(CC1CC1)C(=O)CNc1nnnn1-c1ccccc1 | 5 | -3 | nt | nt | 2 | 2
COc1ccc(Cc2c(-c3ccc(OC)c(OC)c3)nc3ccc(C)cn23)c(C)c1 | 24* | -1 | 8 | 8 | -1 | 7
COC(=O)C1CN(Cc2cn(Cc3ccccc3)nn2)CCS(=O)(=O)N1Cc1ccccc1 (centres undefined) | 28* | -6 | nt | nt | -1 | 6
Nc1sccc1C(=O)c1ccc(Cl)cc1 | 30* | 2 | 8 | 6 | 0 | -7
COc1ccc(Cc2c(-c3ccc(OC)c(OC)c3)nc3c(C)cc(Br)cn23)c(C)c1 | 13 | 1 | 8 | -5 | -4 | 4
SMILES | UHRF1 MBD2 ctr | TDP2 inh | ARFGAP1 inhibitor | ASAP1 GAP inh | LEDGF integ inh | MBD2 DNA inh
O=[N+]([O-])c1cc([N+](=O)[O-])c2cc(-c3cccnc3)[nH]c2c1 | -9 | 26* | -4 | 6 | 4 | 1
Cc1onc(-c2c(F)cccc2Cl)c1-c1nnc(-c2cccc3ccccc23)o1 | -3 | 1 | -8 | -11 | 3 | 2
Clc1cccc(-c2nc3nc4ccccc4nc3n2Cc2ccccc2)c1 | 29* | -2 | -1 | 8 | 2 | -2
O=C(CS(=O)(=O)Cc1ccccc1)Nc1ccccn1 | 20 | 3 | 1 | -1 | 0 | 10
O=C(CCCN1CC=C(n2c(=O)[nH]c3ccccc32)CC1)c1ccc(F)cc1 | 23* | -1 | 12 | -11 | -2 | 2
Cc1cccc(NC(=O)CCS(=O)(=O)c2cccc3nonc23)c1C | 27* | 0 | -5 | -1 | -1 | 11
COc1cccc(C(C(=O)NC(C)(C)C)N(Cc2ccco2)C(=O)CCC(=O)Nc2cc(C)on2)c1OC (centres undefined) | 2 | -11 | -9 | 0 | 3 | 3
COC(=O)c1ccc2nc(C3CCCCC3)c(Cc3ccc(C)cc3)n2c1 | 23* | -3 | -5 | -21 | -3 | 11
COc1ccc2[nH]c(C(=O)N/N=C/c3ccccc3OC)cc2c1 | 2 | -17 | 12 | 14 | -6 | 7
O=C(O)c1cc(-c2c[nH]c3ccccc23)nc2ccc3ccccc3c12 | 21* | 5 | 3 | 8 | 1 | 1
Cc1nnc(-n2cnc3ccccc32)c2ccccc12 | 21* | -2 | 3 | -4 | 3 | 11
Cc1ccccc1CN1CCCCC(NC(=O)c2ccccc2)C1=O (centres undefined) | 0 | 4 | nt | nt | -2 | -2
COc1ccc(CCNC(=O)CSc2cc(=O)[nH]c(N)n2)cc1OC | 24* | -7 | 5 | 0 | -1 | 8
